This data set relates to MS2 coat protein. Description: apparent Kd, MS2 coat protein; higher = weaker binding; RNA-MaP array; FMN 200 µM where present. Put shortly: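 The apparent Kd is reported as the median of filtered per-cluster binding-curve fits. To get these curves, designs transcribed by stalled E. coli RNA polymerase on Illumina sequencing-chip clusters were titrated with SNAP-549-labelled MS2 coat protein from 0.7 or 1.5 nM, doubling to 3 µM. Titrations were run without and then with constant ligand in 100 mM Tris-HCl pH 7.5, 80 mM KCl, 4 mM MgCl2, BSA, DTT, yeast tRNA and Tween-20, and green signal was normalised to red-channel RNA signal and control-cluster median Fmax.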

Where [1] appears, read: designed as: OFF switch for flavin mononucleotide, no ligand.
The mark [2] stands for this setting: ligand present: flavin mononucleotide, designed as: OFF switch for flavin mononucleotide.
The mark [3] stands for this setting: designed as: ON switch for flavin mononucleotide, no ligand.
[4] abbreviates: ligand present: flavin mononucleotide, designed as: ON switch for flavin mononucleotide.

The results in this text go back to the EternaBench riboswitch data.

A word on the apparent Kd: it is a dissociation constant that holds for the conditions of the assay.

On to “GGAAGACAAAGUCUUCCUAUUCGAACAUGAGGAUCACCCAUGUAGGAUAUGCUACUCAAAGAGUAGCAGAAGGACAUGUGCUUU”, for which the “apparent Kd” value is, setting by setting: under setting [1], 34.8 nM; under setting [2], 160 nM.
Turning to “UGUAUACAUGAGGAUCACCCAUGUCAACGUAGUCGAGGAUAUGGGCAGCCGUGAGGCGUACCAGAAGGCGAAGAGG”, the “apparent Kd” value by setting is: under setting [3], 86.5 nM; under setting [4], 19.4 nM.
For the sequence “UGGUGAAAUGUAGGAUAUGGAAAUAAAUUUUAACCAGAAGGACAUGAGGAUCACCCAUGUGAUAGAGAAUUAAUAAUAUCUCCU”, the “apparent Kd” value is, setting by setting: under setting [1], 18.6 nM; under setting [2], 29.9 nM.
The corresponding values for “GUAUUACAUGAGGAUCACCCAUGUGAGGAUAUCGAUGUAACUAGCAGCGUGCGGGACUCGAGAAGGCACUUGGA” are 49.1 nM and 142 nM.
Take “CCGAUGAUAGGACAGGAUAUGACUGUCGUCACAUGAGGAUCACCCAUGUCCCGGCAAUGCCACCGUUAGAAGGGUCCCAUCUCGG”: the “apparent Kd” value is, setting by setting: under setting [3], 19.1 nM; under setting [4], 16.3 nM.
Take “AGUACUCAAAGAGUACGCGUAAGCACAUGAGGAUCACCCAUGUAGGAUAUGCUACUCAAAGAGUAGUAGAAGGACAUAUUCCUC”: the “apparent Kd” value by setting is: under setting [1], 5.85 nM; under setting [2], 7.46 nM.
On to “AUGGUUCUCGUAGGAUAUGUAGGAUAUGCCUACAUGAGGAUCACCCAUGUUCGCAUGGCAGAAGGACAGAAGGACGAUCACCAA”, for which the “apparent Kd” value is 365 nM under setting [3] and 19.2 nM under setting [4].
Take “GCCAGAGGAGGAUAUCUAAUAUAUCACAUGAGGAUCACCCAUGUCCAGCGAAAGCUGGAGGGAGAAGGCCUCUGGC”: the “apparent Kd” value is, setting by setting: under setting [1], 149 nM; under setting [2], 29.8 nM.
The corresponding values for “ACUAUACGAGGAUAUACUGUCGGGCCUCGGGCAUACAUACGACAUGAGGAUCACCCAUGUAGAAGGCGUUUACU” are 34.3 nM and 61.6 nM.
The corresponding values for “UUUUACUGAGGAUAUACAUUUUUUUAUUUAUUUAUAAUAUUACAUGAGGAUCACCCAUGUAGAAGGCAGAUUUU” are 27.4 nM and 24.4 nM.
The matching figures for “AGAACGUCAGGAUAUCGAACAACAAGUAAAUAGAGAAGAAGCGAGAAGGGACAUGAGGAUCACCCAUGUAAGAA”: 57.6 nM and 45.3 nM.
Turning to “GUGGUACAUGAGGAUCACCCAUGUCAGGAUAUCGCGUGGUUUUUUGCGGCCGCGCGCGCGAGAAGGGACGUCUU”, the “apparent Kd” value stood at 36.3 nM under setting [1] and 43.3 nM under setting [2].
The corresponding values for “UUUUAGUCAGGAUAUACAUGAGGAUCACCCAUGUAAAAUUUUAAUUUAAUUUUAAGGUGUAGAAGGGACAAUUC” are 48 nM and 38.6 nM.
The matching figures for “AUUUCGUCAGGAUAUCCUAGUAAUUGUUUCAUAUUUACGAUGGAGAAGGGACAUGAGGAUCACCCAUGUUGGUC”: 55.8 nM and 169 nM.
The matching figures for “GAACUGAAGCAUAGCUUUAGUCGUACAUGAGGAUCACCCAUGUAGGAUAUAGUAGGCAUAGCUUACUAGAAGGAUAGAGUGAUC”: 254 nM and 106 nM.
For the sequence “UUGGACGUCGUAGGAUAUGUAGGUUAUUCCUACAUGAGGAUCACCCAUGUUGACAUGGAAGAAGGACAGAAGGACGAUGUCCAU”, the “apparent Kd” value was found to be 184 nM under setting [3] and 4.18 nM under setting [4].
Take “GUUUAGUGAGGAUAUGUGGCUUCGAUCGUGCGAGGGCGGCUACAGAAGGCACAUGAGGAUCACCCAUGUUCCUC”: the “apparent Kd” value reads like this: under setting [1], 155 nM; under setting [2], 428 nM.
With “UGGUUCUAGGGAGGAUAUGGGAAGAUACAUGAGGAUCACCCAUGUUUAAGAAUGCCGAGAGGCAACUAGAAGGCCCUAGUACCU”, the “apparent Kd” value came to 406 nM under setting [3] and 20.3 nM under setting [4].
With “UGUGUAGAGGUGAAGCGAAUUACUGAGGAUAUGACAUGAGGAUCACCCAUGUACACAUCGUCAGGUCAGAAGGCAGUGGUUCUU”, the “apparent Kd” value stood at 7.2 nM under setting [1] and 21.1 nM under setting [2].
The matching figures for “UUACUACAUGAGGAUCACCCAUGUCAGGAUAUUGUUUAUACCUUGGAAUACGUGUCAACAAGAAGGGACUAUAU”: 22.9 nM and 23.4 nM.
The matching figures for “GGUAUGCAGCAGGAUAUCCAUCCGCGGUAUGGUGGAGAAGGGCUGACAUGAGGAUCACCCAUGUGCGUCCUAGG”: 32.8 nM and 87.6 nM.
The corresponding values for “GGGUGCUCACCGCCUUAACAUGAGGAUCACCCAUGUGGAGUGCAGGAUAUACGUUUCUAUCAUACGUAGAAGGGCACCGCGCAG” are 5.59 nM and 5.03 nM.
In the case of “GGAUUUUCUGAGGAUAUUGCAUCACCCGAUUUAUAAGAAGGCAGAACAUGAGGAUCACCCAUGUGGGUCUCCAG”, the “apparent Kd” value worked out at 28.6 nM under setting [1] and 58 nM under setting [2].
In the case of “CUGAGGUGUCAAGGAUAUGCUACCGUUUCGGUAGCAGAAGGUGAUCACAUGAGGAUCACCCAUGUAUGCAUGCGUGAGCGUGCU”, the “apparent Kd” value is, setting by setting: under setting [3], 39.5 nM; under setting [4], 55.4 nM.
Take “UGGUACAUGGGAGGAUAUGGGUUGAUAACAUGAGGAUCACCCAUGUUAAAUAUGCCUCAUGGCAACUAGAAGGCCCAUGUACCU”: the “apparent Kd” value is, setting by setting: under setting [3], 463 nM; under setting [4], 95.1 nM.
For “CAUCCGGCAGGAUAUACAUGAGGAUCACCCAUGUCAGAAAGCAAAUUGUGCGACUCAGGUAGAAGGGUUGGACU”, the “apparent Kd” value stood at 28.9 nM under setting [1] and 34.2 nM under setting [2].
For the sequence “CUGAGCUGAGGAUAUACAUGAGGAUCACCCAUGUGUUAGAGCUUGCGUACAGGCAGAUGUAGAAGGCAGUUCGG”, the “apparent Kd” value is, setting by setting: under setting [1], 17.4 nM; under setting [2], 49.7 nM.
The matching figures for “UAAAUUAUCAAGAAGGCUAACAUGAGGAUCACCCAUGUUGUACAUGGAUAUAGAGGAUAUUGCUAAUAAUUAUUUAUCAUAAUU”: 15.3 nM and 14.8 nM.
The matching figures for “UUUACUUACGAAGGAUAUGGUUACAUGAGGAUCACCCAUGUAUGUAUAUUGAUCUAGUAUUUUAACCAGAAGGUCGUGAUUUUU”: 34.4 nM and 46.6 nM.
Regarding “GGAUAGGACAGAGGAUAUACGUGCUAGAGAUACUAGCAAAAUUUCCUGACAUGAGGAUCACCCAUGUAGAAGGCUGUCCUAUCG”, the “apparent Kd” value stood at 7.22 nM under setting [1] and 15.5 nM under setting [2].
For the sequence “GGAGCUCCCAUUAACAUGAGGAUCACCCAUGUCAAAAGACAUGAGGAUAUGCUACCUAAUUGGUAGCAGAAGGCAUGGAGCUCC”, the “apparent Kd” value under setting [3] stood at 1160 nM and the “apparent Kd” value under setting [4] stood at 81 nM.
With “UGUUGUUUCAAGAAGGAUGUGUAUUUGUAUUCCAUAGGAUAUUGAGAAAUAGUUGCUCAAGUAUACAUGAGGAUCACCCAUGUU”, the “apparent Kd” value is, setting by setting: under setting [3], 14.2 nM; under setting [4], 9.98 nM.
Consider “GUGAAACAUGAGGAUCACCCAUGUGAGGAUAUGAUACUAUGUACUUCGGUACAUAGUAUCAGAAGGCACAGUGA”, for which the “apparent Kd” value by setting is: under setting [1], 96.1 nM; under setting [2], 282 nM.
The matching figures for “GCUAGUAUUGCAGGAUAUUGAGAAUAAUUUUGGCAAGAAGGGCAUAACAUGAGGAUCACCCAUGUAUUCCUUAGUGAUACUAGC”: 6.58 nM and 6.11 nM.
The corresponding values for “UGAUAGGACAGAGGAUAUACGUGCUAGAGAUACUAGCAAAAUUAAAUAACAUGAGGAUCACCCAUGUAGAAGGCUGUCCUAUCU” are 5.01 nM and 7.01 nM.
Turning to “UGGUCAUCAUCAGGAUAUUAACAUGGGCUACAUUAAGAAGGGAUAGUGAGAUAGGAACUGAAACAUGAGGAUCACCCAUGUUGU”, the “apparent Kd” value reads like this: under setting [3], 96.9 nM; under setting [4], 44.2 nM.
